Reference: ChEMBL document CHEMBL1641561, “Evaluation of hadacidin analogues” (Bioorg Med Chem Lett, 2011)
Active and inactive are the calls of the source. The calls are words filed in the database; no cut-off is given here.

Assays:
[1] = Inhibition of adenylosuccinate synthase at 5:1 aspartate to compound ratio
[2] = Inhibition of adenylosuccinate synthase at 1:1 aspartate to compound ratio
[3] = Inhibition of adenylosuccinate synthase at 10 mM
In short: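 Recombinant His-tagged AdSS (pMOB45 in E. coli BL21(DE3), IPTG-induced at 18 °C, IMAC-purified); 2.0 µg per 100 µl reaction in 20 mM Hepes pH 7.5, 50 µM IMP, 25 µM GTP, 500 µM MgCl2, 10 mM test compound. Started at room temperature with 100 or 500 µM aspartate, frozen after 5 min. Adenylosuccinate quantified by HPLC (266 nm, pH 4.4 phosphate/PIC A/methanol), peak areas over three runs.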

SMILES | inhibition [1] | inhibition [2] | inhibition ([1]; concentration not given here) [%] | inhibition ([2]; concentration not given here) [%] | inhibition [3]
CCC(C)C(C(=O)O)N(O)C=O (centres undefined) | inactive | Active | – | – | –
O=CN(O)CCC(=O)O | inactive | inactive | – | – | –
CCC(C(=O)O)N(O)C=O (centres undefined) | inactive | Active | – | – | –
CC(CCC(=O)O)NO (centres undefined) | inactive | inactive | – | – | –
O=CN(O)CCCCC(=O)O | inactive | inactive | – | – | –
O=C(O)CCNO | inactive | inactive | – | – | –
CCCC(C(=O)O)N(O)C=O (centres undefined) | inactive | Active | – | – | –
O=C(O)CCCNO | inactive | inactive | – | – | –
O=C(O)CNO | inactive | inactive | – | – | –
CC(C(=O)O)N(O)C=O (centres undefined) | – | – | 50 | 90 | –
O=CN(O)CC(=O)O | – | inactive | 80 | – | Active
O=CN(O)CCCC(=O)O | inactive | inactive | – | – | –
O=CN(O)C(CC(=O)O)C(=O)O (centres undefined) | – | – | – | 30 | –
O=CN(O)C(CCC(=O)O)C(=O)O (centres undefined) | – | – | – | 60 | –
CC(CCC(=O)O)N(O)C=O (centres undefined) | inactive | inactive | – | – | –
